TRPC4 agonist = TRPC4 (mouse) channel activation; HEK293 TRPC4beta/mu-opioid, Fluo4 calcium fluorescence; active compounds read high; B-score at 10 µM; actives 0.49% (n = 310,000); AID 2237;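 active = B-score above 5 SD of library B-scores, and initial fluorescence ratio not above library mean plus 5 SD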;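 note: positive B-score marks a calcium rise read as TRPC4 activation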
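Test system: HEK293 cells stably co-expressing mouse TRPC4beta and mu-opioid receptor | Schedule: Fluo4 dye loading 45 min at room temperature, 110 s recording | Measured by: Kinetic Fluo4 calcium fluorescence, 5 s baseline at 1 Hz | Evaluation: B score of integrated ratio | Controls: Buffer (low) and maximal DAMGO (high)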
TRPC4 PAM = allosterically enhances the mouse TRPC4 cation channel | AID 2227 | HEK293 TRPC4beta/mu-opioid, DAMGO EC20, Fluo-4 Ca2+ flux; active compounds read high | actives 0.42% (n = 310,000) | B-score at 10 µM | Q9QUQ5;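 active = B-score of calcium response area above 5 SD of library B-scores, with initial fluorescence ratio within 5 SD of library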;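 note: B-score of integrated fluorescence ratio over time as area under calcium response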
TRPC6 act = activators of mouse TRPC6 channel. Q61143. HEK293-TRPC6 membrane potential dye fluorescence; active compounds read high. B-score at 10 µM. actives 0.13% (n = 310,000). AID 2550;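 active = B-score of the integrated fluorescence ratio above library mean plus 3 SD, and starting fluorescence ratio within library mean plus 5 SD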;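 note: higher score means more depolarization so channel activation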
Kir21 block = Kir2.1 (mouse) channel inhibition; actives 0.85% (n = 310,000); AID 1672; HEK293-Kir2.1, FluxOR thallium flux fluorescence; active compounds read low; B-score at 10 µM; P35561;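 active = fluorescence ratio B-score at or below minus 3 SD of library scores, with starting-brightness B-score within 2 SD, cut at about -4.2 in these data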;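 note: channel flux triggered by added potassium and thallium sulfate stimulus; B-score of peak minus minimum fluorescence over baseline after thallium stimulus; more negative B-score means stronger Kir2.1 block with less thallium influx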
Target sequence (P35561 whole entry, looked up): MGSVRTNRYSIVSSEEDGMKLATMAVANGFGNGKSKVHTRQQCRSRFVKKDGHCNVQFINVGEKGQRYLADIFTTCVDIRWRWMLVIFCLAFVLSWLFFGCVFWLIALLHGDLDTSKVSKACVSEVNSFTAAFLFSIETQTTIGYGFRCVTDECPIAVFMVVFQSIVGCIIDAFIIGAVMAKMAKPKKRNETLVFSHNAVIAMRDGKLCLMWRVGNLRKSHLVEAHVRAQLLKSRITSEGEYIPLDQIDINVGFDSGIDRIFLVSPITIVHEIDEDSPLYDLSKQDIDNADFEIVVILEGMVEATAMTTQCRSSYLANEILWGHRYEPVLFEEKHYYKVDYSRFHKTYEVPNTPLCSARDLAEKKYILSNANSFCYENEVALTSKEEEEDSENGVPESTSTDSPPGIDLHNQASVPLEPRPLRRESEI
TRPC4 block = blocks the mouse TRPC4 cation channel; HEK293 TRPC4beta/mu-opioid, DAMGO-evoked Fluo4 calcium flux; active compounds read low; AID 2247; B-score at 10 µM; actives 0.39% (n = 300,000);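 active = B-score over 3 SD under the library average, no early fluorescence shift, positive overall ratio signal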
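Signal: kinetic Fluo4 fluorescence imaging of calcium influx. Material: stable TRPC4beta/mu-opioid receptor HEK293 cells. Probe or stimulus: DAMGO in two steps, submaximal then maximal.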
TRPC6 inhibitor = mouse TRPC6 channel inhibition; Q61143; HEK293-TRPC6, membrane potential dye, ACh-evoked depolarization; active compounds read low; B-score at 10 µM; actives 1.1% (n = 310,000);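 active = B-score under library mean minus 3 SD, initial fluorescence not abnormally high, positive integrated signal ratio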;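 note: B-score derived from integrated fluorescence ratio over the kinetic read; more negative B-score means stronger inhibition of depolarization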
TRPC4 spec 2 = second check of whether TRPC6 inhibitors also affect mouse TRPC4 | shares compounds with TRPC6 inhibitor | HEK293 TRPC4/MOR, membrane potential dye fluorescence; channel activated by saturating DAMGO dose | inhibition, % at 10 µM | actives 42% (n = 920) | AID 2776;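 active = compounds whose fluorescence signal differed from control wells by over 3 SD, either direction, in both duplicate plates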
TRPC4 spec = tests whether TRPC6 inhibitors also affect mouse TRPC4; shares compounds with TRPC6 inhibitor; HEK293 TRPC4/mu-opioid, membrane potential fluorescence; activity change, negative = inhibition, % at 10 µM; actives 61% (n = 920); AID 2777;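 active = rise or fall in signal beyond 3 SD of buffer-only wells in both replicate plates, either sign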;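 note: integrated kinetic ratio of fluorescence range over baseline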
HEK293 MPD ctr 2-1 = second check of TRPC6 inhibitor effects in parental HEK293 cells | AID 2779 | actives 31% (n = 920) | signal change vs control, % at 10 µM | shares compounds with TRPC6 inhibitor | parental HEK293 membrane potential dye fluorescence; maximal acetylcholine challenge after compound addition;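 active = membrane potential signal moving either way by over 3 SD of the maximum-effect control, in both duplicate plates, meaning non-specific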
HEK293 MPD ctr-1 = checks TRPC6 inhibitor effects in parental HEK293 cells | shares compounds with TRPC6 inhibitor | parental HEK293 membrane potential dye fluorescence | membrane potential signal change, % at 10 µM | actives 60% (n = 920);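 active = membrane potential signal shifting up or down by more than 3 SD of buffer-only wells, on both duplicate plates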
HEK293 MPD ctr-2 = counter-screen for TRPC6 modulators: effect in parental HEK293 cells | membrane potential signal change, % at 10 µM | shares compounds with TRPC6 inhibitor | membrane potential dye fluorescence | actives 51% (n = 2,400) | AID 488924;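 active = membrane potential signal moves up or down beyond 5 SD from buffer-only wells, on both duplicate plates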
HEK293 MPD ctr 2-2 = parental HEK293 nonspecific activity of TRPC6 modulators, second screen; membrane potential dye fluorescence; after compound, maximal acetylcholine stimulation; shares compounds with TRPC6 inhibitor; inhibition, % at 10 µM; AID 488926; actives 14% (n = 2,400);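 active = membrane potential signal drops by more than 5 SD from the mean control signal, in both duplicate plates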;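 note: plate controls were acetylcholine ECmax control wells for no effect and buffer only wells for full effect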
TRPC4 ctr mod = tests whether TRPC6 modulators also affect mouse TRPC4; shares compounds with TRPC6 inhibitor; actives 69% (n = 2,400); AID 488927; HEK293 TRPC4/mu-opioid, membrane potential fluorescence; percent change from control (negative = decrease, positive = increase), % at 10 µM;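 active = membrane potential signal moved up or down beyond 5 SD of buffer control wells, in both duplicate plates, actives on both sides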;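 note: plate controls were assay buffer wells for no effect and DAMGO maximal-effect wells for full effect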
TRPC4/MOR inh 2 = mouse TRPC4 off-target activity of TRPC6 modulators, second screen | shares compounds with TRPC6 inhibitor | HEK293 TRPC4/mu-opioid, membrane potential dye fluorescence; stimulated with maximal-effect DAMGO | inhibition, % at 10 µM | actives 55% (n = 2,400);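 active = drop in membrane potential signal beyond 5 SD of the control wells in both duplicate plates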;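 note: TRPC4 counter screen for TRPC6 hits run under conditions tuned for TRPC6 not TRPC4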
TRPC6 block conf = confirmation of mouse TRPC6 inhibitors; HEK293-TRPC6, membrane potential dye, ACh-evoked depolarization; AID 488960; actives 43% (n = 3,300); shares compounds with TRPC6 inhibitor; inhibition, % at 10 µM;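 active = fluorescence ratio falls more than 5 SD below the full-stimulation control mean, in both duplicate runs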;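 note: integrated fluorescence ratio of peak minus minimum over baseline after agonist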
TRPC6 act confirm = mouse TRPC6 activator confirmation; shares compounds with TRPC6 inhibitor; HEK293-TRPC6 membrane potential dye fluorescence, FDSS; activation, % at 10 µM; actives 11% (n = 2,800); AID 488961;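 active = ratio signal rise beyond 5 SD above unstimulated control wells' mean, seen in both duplicate runs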;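 note: plate controls were buffer EC0 wells for no effect and acetylcholine ECmax response for full effect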
Starred values were filed as active, the others as inactive. An excerpt weighted towards active compounds, which were near 3% of everything screened.

COC(CSc1nc(N)c2c3c(sc2n1)CN(C)CC3)OC was read as TRPC4 agonist inactive, TRPC4 PAM inactive, TRPC6 act inactive, Kir21 block -0.02, TRPC4 block inactive and TRPC6 inhibitor inactive.
CC(=O)Nc1nc2ccccc2n1CCN1CCOCC1 was read as TRPC4 agonist inactive, TRPC4 PAM inactive, TRPC6 act inactive, Kir21 block 0.29, TRPC4 block inactive and TRPC6 inhibitor inactive.
Cc1cc(N2CCC(C)CC2)nc2cccc(O)c12 was read as TRPC4 agonist inactive, TRPC4 PAM inactive, TRPC6 act inactive, Kir21 block -0.94, TRPC4 block -6*, TRPC6 inhibitor -8.4*, HEK293 MPD ctr-2 -139%*, HEK293 MPD ctr 2-2 inactive, TRPC4 ctr mod -30%*, TRPC4/MOR inh 2 86%*, TRPC6 block conf inactive and TRPC6 act confirm inactive.
For COC(=O)c1ccc(Oc2nc(C)cc(Oc3ccccc3)n2)cc1 the results were TRPC4 agonist inactive, TRPC4 PAM inactive, TRPC6 act inactive, Kir21 block 0.54, TRPC4 block inactive, TRPC6 inhibitor -7.8*, TRPC4 spec 2 inactive, TRPC4 spec 1.0%*, HEK293 MPD ctr 2-1 inactive, HEK293 MPD ctr-1 1.6%*, TRPC6 block conf inactive and TRPC6 act confirm inactive.
`COCC(=O)N1CCC(Oc2ccc(C(=O)N3CCCCC3COC)cc2)CC1` (stereo not drawn) gave TRPC4 agonist inactive, TRPC4 PAM inactive, TRPC6 act inactive, Kir21 block -1.4, TRPC4 block inactive and TRPC6 inhibitor inactive.
For Cc1cc(N2CCOCC2)c2c(N)c(Br)cc(C)c2n1 the results were TRPC4 agonist inactive, TRPC4 PAM inactive, TRPC6 act inactive, Kir21 block 0.23, TRPC4 block inactive, TRPC6 inhibitor -5.1*, HEK293 MPD ctr-2 -301%*, HEK293 MPD ctr 2-2 inactive, TRPC4 ctr mod -57%*, TRPC4/MOR inh 2 42%*, TRPC6 block conf inactive and TRPC6 act confirm inactive.
COc1ccc(C/C(C)=N\NC(=O)c2cn(C)c3ccccc23)cc1OC was read as TRPC4 agonist inactive, TRPC4 PAM inactive, TRPC6 act inactive, Kir21 block 0.94, TRPC4 block inactive and TRPC6 inhibitor inactive.
Screening NS(=O)(=O)c1ccc(CCNC(=O)c2ccc(-c3ccccc3)cc2)cc1 returned TRPC4 agonist inactive, TRPC4 PAM inactive, TRPC6 act inactive, Kir21 block 1.4, TRPC4 block inactive and TRPC6 inhibitor inactive.
For C=C(C)CC1(NC(C)c2ccccc2)CCCCC1 (stereo not drawn) the results were TRPC4 agonist inactive, TRPC4 PAM inactive, TRPC6 act inactive, Kir21 block -4.9*, TRPC4 block inactive, TRPC6 inhibitor -5.1*, HEK293 MPD ctr-2 inactive, HEK293 MPD ctr 2-2 inactive, TRPC4 ctr mod 24%*, TRPC4/MOR inh 2 inactive, TRPC6 block conf inactive and TRPC6 act confirm inactive.
Cc1csc2nc(O)c(C(=O)NCCCN3CCCC3=O)c(=O)n12 was read as TRPC4 agonist inactive, TRPC4 PAM inactive, TRPC6 act inactive, Kir21 block -0.62, TRPC4 block inactive and TRPC6 inhibitor inactive.
Screening CCCCOc1ccc(-c2nnc(-c3cc[n+](C)cc3)o2)cc1 returned TRPC4 agonist inactive, TRPC4 PAM inactive, TRPC6 act inactive, Kir21 block 0.7, TRPC4 block inactive, TRPC6 inhibitor -8.2*, TRPC4 spec 2 inactive, TRPC4 spec -11%*, HEK293 MPD ctr 2-1 -69%*, HEK293 MPD ctr-1 -200%*, TRPC6 block conf inactive and TRPC6 act confirm inactive.
`OC(CNCc1ccc(-c2ccccc2)cc1)c1ccccc1` (stereo not drawn) gave TRPC4 agonist inactive, TRPC4 PAM inactive, TRPC6 act inactive, Kir21 block -0.06, TRPC4 block inactive and TRPC6 inhibitor inactive.
Cc1cc(C)c(C)c(S(=O)(=O)NCCCn2ccnc2)c1C was read as TRPC4 agonist inactive, TRPC4 PAM inactive, TRPC6 act inactive, Kir21 block -0.33, TRPC4 block inactive and TRPC6 inhibitor inactive.
For COc1ccc(Nc2nc(NCC3CCCO3)c3ccccc3n2)c(OC)c1 (stereo not drawn) the results were TRPC4 agonist inactive, TRPC4 PAM inactive, TRPC6 act inactive, Kir21 block -9.9*, TRPC4 block -6*, TRPC6 inhibitor -9.8*, TRPC4 spec 2 48%*, TRPC4 spec -16%*, HEK293 MPD ctr 2-1 inactive, HEK293 MPD ctr-1 -223%*, TRPC6 block conf 75%* and TRPC6 act confirm inactive.

Compound activity (PubChem)
